Experimental data reported in ChEMBL document CHEMBL3272099, “Antibacterial activity of N-(beta-styryl) formamides related to tuberin” (J Med Chem, 1978).
In brackets after ≈: the same amount, converted by molar mass. Activity calls are given as the source filed them. The rule behind the calls is not given here.

Tests used:
Mycolicibacterium phlei [1] = assay: Antibacterial activity against Mycobacterium phlei; type: functional
Method in brief: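 MIC by standard agar dilution, run in duplicate; estimated standard deviation under 0.15 log units; reported as log 1/MIC (molar).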

Staphylococcus aureus [2] = assay: Antibacterial activity against Staphylococcus aureus at 200 ug/ml; type: functional, organism-based
[3] = C18 corasil-25 wt % MeOH partition coefficient, log K of the compound in 0.001 M phosphate buffer; details: pH 7.4
[4] = C18 corasil-octanol partition coefficient, log P of the compound in 0.01 M phosphate buffer at pH 7 by LC on C18 Corasil coated with 1-octanol; details: octanol/0.01 M phosphate buffer (C18 Corasil-octanol)
Staphylococcus aureus [5] = assay: Antibacterial activity against Staphylococcus aureus; type: functional
Mycolicibacterium phlei [6] = assay: Antibacterial activity against Mycobacterium phlei at 640 ug/ml; type: functional, organism-based

Row | MIC (Mycolicibacterium phlei [1]) | log K [3] | logD [4] | MIC (Staphylococcus aureus [5]) | Compound | Activity (Staphylococcus aureus [2]) | Activity (Mycolicibacterium phlei [6])
1 | 640 µg/mL (≈ 3720 µM) | 0.04 | 1.62 |  | N#Cc1ccc(/C=C/NC=O)cc1 | inactive | 
2 | 320 µg/mL (≈ 1670 µM) | 0.24 | 1.94 | 3 µg/mL (≈ 15.6 µM) | O=CN/C=C/c1ccc([N+](=O)[O-])cc1 |  | 
3 | 640 µg/mL (≈ 3120 µM) | 0.16 | 1.32 |  | CC(=O)Oc1ccc(/C=C/NC=O)cc1 | inactive | 
4 |  |  |  |  | O=CN/C=C/c1ccc(O)cc1 | inactive | inactive
5 |  |  |  |  | O=CN/C=C/c1ccco1 | inactive | inactive
6 | 80 µg/mL (≈ 372 µM) | 1.09 | 3.06 | 100 µg/mL (≈ 465 µM) | O=CN/C=C/c1ccc(C(F)(F)F)cc1 |  | 
7 | 320 µg/mL (≈ 1560 µM) | 0.93 | 2.61 |  | CC(C)Oc1ccc(/C=C/NC=O)cc1 | inactive | 
8 | 80 µg/mL (≈ 440 µM) | 0.79 | 2.7 | 200 µg/mL (≈ 1100 µM) | O=CN/C=C/c1ccc(Cl)cc1 |  | 
9 | 160 µg/mL (≈ 586 µM) | 1.14 | 3.18 | 200 µg/mL (≈ 732 µM) | O=CN/C=C/c1ccc(I)cc1 |  | 
10 | 80 µg/mL (≈ 394 µM) | 1.71 | 3.82 | 200 µg/mL (≈ 984 µM) | CC(C)(C)c1ccc(/C=C/NC=O)cc1 |  | 
11 | 320 µg/mL (≈ 1110 µM) | 0.78 | 1.95 |  | O=CN/C=C/c1ccc(S(=O)(=O)c2ccccc2)cc1 | inactive | 
12 | 20 µg/mL (≈ 101 µM) | 1.16 | 3.22 |  | O=CN/C=C/c1ccc2ccccc2c1 | inactive | 
13 | 80 µg/mL (≈ 451 µM) | 0.28 | 1.94 |  | COc1ccc(/C=C/NC=O)cc1 | inactive | 
14 | 40 µg/mL (≈ 207 µM) | 0.77 | 2.55 | 100 µg/mL (≈ 517 µM) | CSc1ccc(/C=C/NC=O)cc1 |  | 
15 | 160 µg/mL (≈ 969 µM) | 0.33 | 2.11 |  | O=CN/C=C/c1ccc(F)cc1 | inactive | 
16 | 640 µg/mL (≈ 3360 µM) | 0.48 | 2.03 |  | CN(C)c1ccc(/C=C/NC=O)cc1 | inactive | 
17 | 160 µg/mL (≈ 1040 µM) |  |  |  | O=CN/C=C/C1CCCCC1 | inactive | 
18 | 320 µg/mL (≈ 1470 µM) |  | 2.9 |  | CCN(CC)c1ccc(/C=C/NC=O)cc1 | inactive | 
19 | 320 µg/mL (≈ 2090 µM) |  |  | 25 µg/mL (≈ 163 µM) | O=CN/C=C/c1cccs1 |  | 
20 | 80 µg/mL (≈ 406 µM) |  |  |  | O=CN/C=C/c1cccc2ccccc12 | inactive | 
21 | 160 µg/mL (≈ 708 µM) | 0.96 | 2.87 | 100 µg/mL (≈ 442 µM) | O=CN/C=C/c1ccc(Br)cc1 |  | 
22 | 40 µg/mL (≈ 248 µM) | 0.66 | 2.45 |  | Cc1ccc(/C=C/NC=O)cc1 | inactive | 
23 | 80 µg/mL (≈ 365 µM) | 1.62 | 3.32 |  | CCCCOc1ccc(/C=C/NC=O)cc1 | inactive | 
24 | 40 µg/mL (≈ 209 µM) | 0.65 | 2.31 |  | CCOc1ccc(/C=C/NC=O)cc1 | inactive | 
25 | 40 µg/mL (≈ 283 µM) |  |  |  | CCCCC/C=C/NC=O | inactive | 

Row | Compound | MIC (Mycolicibacterium phlei [1]) | log K [3] | logD [4] | MIC (Staphylococcus aureus [5]) | Activity (Staphylococcus aureus [2]) | Activity (Mycolicibacterium phlei [6])
26 | O=CN/C=C/c1ccccc1 | 640 µg/mL (≈ 4350 µM) | 0.21 | 1.95 | 50 µg/mL (≈ 340 µM) |  | 
